Results reported in ChEMBL document CHEMBL1123176, “Synthesis and antitumor activity of cyclophosphamide analogues. 4. Preparation, kinetic studies, and anticancer screening of "phenylketophosphamide" and similar compounds related to the cyclophosphamide metabolite aldophosphamide” (1986).

Assays:
Mus musculus [1] = experiment: Number of survivors on the toxicity day (day = 5) at a dose of 400x1 mg/kg; 5/6; format: functional
Mus musculus [2] = experiment: Number of survivors on day 60 at a dose of 25 mg/kg; 0/7; format: functional
How it was run: (§1)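 Male BDF1 mice, 6 weeks old, implanted ip with 1 × 10^5 L1210 lymphoid leukemia cells on day 0. Dosing was a single ip dose on day 2 in 10% Me2SO, except where noted: x7 schedules given ip on days 2 through 8; some arms given po; some arms in saline vehicle. Read-outs were % increased life span and survivors on day 60; some runs were duplicated.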

Mus musculus [3] = experiment: Number of survivors on the toxicity day (day = 5) at a dose of 200x1 mg/kg; 5/6; format: functional
Mus musculus [4] = experiment: Increased life span against L1210 lymphoid leukemia cells in male BDF1 mice at a dose of 20x7 mg/kg; format: functional; how it was run: as §1
Mus musculus [5] = experiment: Number of survivors on the toxicity day (day = 21) at a dose of 100x1 mg/kg; 5/7; format: functional
Mus musculus [6] = experiment: Number of survivors on the toxicity day (day = 5) at a dose of 25x1 mg/kg; 5/6; format: functional
Mus musculus [7] = experiment: Number of survivors on day 60 at a dose of 7.5 mg/kg; 0/7; format: functional; how it was run: as §1
Mus musculus [8] = experiment: Compound was ested for antitumor activity against Lewis lung carcinoma cells implanted in female CD2F1 mice at a dose of 50x2 mg/kg; format: functional
Mus musculus [9] = experiment: Compound was ested for antitumor activity against Lewis lung carcinoma cells implanted in CD2F1 female mice at a dose of 25x2 mg/kg; format: functional
Mus musculus [10] = experiment: Increased life span against L1210 lymphoid leukemia cells in male BDF1 mice at a dose of 30 mg/kg; format: functional; how it was run: as §1
Mus musculus [11] = experiment: Number of survivors on the toxicity day (day = 5) at a dose of 100x1 mg/kg; 6/6; format: functional
Mus musculus [12] = experiment: Number of survivors on the toxicity day (day = 5) at a dose of 50x1 mg/kg; 6/6; format: functional
Mus musculus [13] = experiment: Compound was ested for antitumor activity against Lewis lung carcinoma cells implanted in male CD2F1 mice at a dose of 400x2 mg/kg; Toxic doxe; format: functional, organism-based
Mus musculus [14] = experiment: Number of survivors on day 60 at a dose of 5 x 7 ip administration day 2 through day; format: functional; how it was run: as §1
Mus musculus [15] = experiment: Compound was ested for antitumor activity against Lewis lung carcinoma cells implanted in male CD2F1 mice at a dose of 5x6 mg/kg; format: functional
Mus musculus [16] = experiment: Number of survivors on the toxicity day (day = 5) at a dose of 200x1 mg/kg; 6/6; format: functional
Mus musculus [17] = experiment: Compound was ested for antitumor activity against Lewis lung carcinoma cells implanted in female CD2F1 mice at a dose of 100x2 mg/kg; format: functional
Mus musculus [18] = experiment: Increased life span against L1210 lymphoid leukemia cells in male BDF1 mice at a dose of 100 mg/kg; format: functional; settings: for ILS at 100 mg/kg: Mus musculus, BDF1, L1210, dose 100 mg/kg; how it was run: as §1
Mus musculus [19] = experiment: Increased life span against L1210 lymphoid leukemia cells in male BDF1 mice at a dose of 5x7 mg/kg; format: functional; how it was run: as §1
Mus musculus [20] = experiment: Compound was ested for antitumor activity against Lewis lung carcinoma cells implanted in male C57BL mice at a dose of 100 mg/kg; format: functional
Mus musculus [21] = experiment: Compound was ested for antitumor activity against Lewis lung carcinoma cells implanted in female CD2F1 mice at a dose of 200x2 mg/kg; T=Toxic doxe; format: functional, organism-based
Mus musculus [22] = experiment: Increased life span against L1210 lymphoid leukemia cells in male BDF1 mice at a dose of 25 mg/kg; format: functional; how it was run: as §1
Mus musculus [23] = experiment: Increased life span against L1210 lymphoid leukemia cells in male BDF1 mice at a dose of 15 mg/kg; format: functional; how it was run: as §1
Mus musculus [24] = experiment: Compound was ested for antitumor activity against Lewis lung carcinoma cells implanted in male CD2F1 mice at a dose of 200x2 mg/kg; format: functional
Mus musculus [25] = experiment: Increased life span against L1210 lymphoid leukemia cells in male BDF1 mice at a dose of 7.5 mg/kg; format: functional; how it was run: as §1
Mus musculus [26] = experiment: Increased life span against L1210 lymphoid leukemia cells in male BDF1 mice at a dose of 50 mg/kg; format: functional; how it was run: as §1
Mus musculus [27] = experiment: Compound was ested for antitumor activity against Lewis lung carcinoma cells implanted in male CD2F1 mice at a dose of 100x2 mg/kg; format: functional
Mus musculus [28] = experiment: Increased life span against L1210 lymphoid leukemia cells in male BDF1 mice at a dose of 10x7 mg/kg; format: functional; how it was run: as §1
Mus musculus [29] = experiment: Number of survivors on day 60 at a dose of 50 mg/kg; 0/7; format: functional; how it was run: as §1
Mus musculus [30] = experiment: Increased life span against L1210 lymphoid leukemia cells in male BDF1 mice at a dose of 400 mg/kg; format: functional; settings: for ILS at 400 mg/kg: Mus musculus, BDF1, L1210; how it was run: as §1
Mus musculus [31] = experiment: Number of survivors on day 60 at a dose of 200 mg/kg; 0/7; format: functional; how it was run: as §1
Mus musculus [32] = experiment: Increased life span against L1210 lymphoid leukemia cells in male BDF1 mice at a dose of 200 mg/kg; format: functional; settings: for ILS at 200 mg/kg: Mus musculus, BDF1, L1210; how it was run: as §1
Mus musculus [33] = experiment: Number of survivors on day 60 at a dose of 400 mg/kg; 7/7; format: functional; how it was run: as §1
Mus musculus [34] = experiment: Number of survivors on day 60 at a dose of 100 mg/kg; 0/7; format: functional; how it was run: as §1
Mus musculus [35] = experiment: Number of survivors on the toxicity day (day = 15) at a dose of 100x1 mg/kg; format: functional
Mus musculus [36] = experiment: Number of survivors on day 60 at a dose of 400 mg/kg; 0/7; format: functional; how it was run: as §1
Mus musculus [37] = experiment: Number of survivors on the toxicity day (day = 15) at a dose of 500x1 mg/kg; 5/6; format: functional
Mus musculus [38] = experiment: Number of survivors on day 60 at a dose of 200 mg/kg; 1/7; format: functional; how it was run: as §1
Mus musculus [39] = experiment: Compound was ested for antitumor activity against Lewis lung carcinoma cells implanted in female CD2F1 mice at a dose of 125 x1 mg/kg; format: functional
Mus musculus [40] = experiment: Compound was ested for antitumor activity against Lewis lung carcinoma cells implanted in female CD2F1 mice at a dose of 500x1 mg/kg; format: functional
Mus musculus [41] = experiment: Compound was ested for antitumor activity against Lewis lung carcinoma cells implanted in female CD2F1 mice at a dose of 62.5x1 mg/kg; format: functional
Mus musculus [42] = experiment: Number of survivors on the toxicity day (day = 15) at a dose of 250x1 mg/kg; 6/6; format: functional
Mus musculus [43] = experiment: Number of survivors on the toxicity day (day = 15) at a dose of 62.5x1 mg/kg; 6/6; format: functional
Mus musculus [44] = experiment: Compound was ested for antitumor activity against Lewis lung carcinoma cells implanted in female CD2F1 mice at a dose of 250x1 mg/kg; format: functional
Mus musculus [45] = experiment: Number of survivors on the toxicity day (day = 15) at a dose of 125 x1 mg/kg; 6/6; format: functional
Mus musculus [46] = experiment: Number of survivors on day 60 at a dose of 400 mg/kg; 5/7; format: functional; how it was run: as §1

NP(=O)(OCCC(=O)c1ccccc1)N(CCCl)CCCl (stereo unspecified)
Survivors (Mus musculus [1]): 5 | Survivors (Mus musculus [2]): 0 | Survivors (Mus musculus [3]): 5 | ILS (Mus musculus [4]): 58.8 | Survivors (Mus musculus [5]): 5 | Survivors (Mus musculus [6]): 5 | Survivors (Mus musculus [7]): 0 | T/C (Mus musculus [8]): 223% | T/C (Mus musculus [9]): 163% | ILS at 30 mg/kg (Mus musculus [10]): 35.1% | Survivors (Mus musculus [11]): 6 | Survivors (Mus musculus [12]): 6 | T/C (Mus musculus [13]): Toxic | Survivors (Mus musculus [14]): 0 | T/C (Mus musculus [15]): 106% | Survivors (Mus musculus [16]): 6 | T/C (Mus musculus [17]): 92% | ILS at 100 mg/kg (Mus musculus [18]): -34% | ILS (Mus musculus [19]): 20.6 | T/C (Mus musculus [20]): 63% | T/C (Mus musculus [21]): Toxic | ILS at 25 mg/kg (Mus musculus [22]): 22.9% | ILS at 15 mg/kg (Mus musculus [23]): 16.3% | T/C (Mus musculus [24]): 89% | ILS at 7.5 mg/kg (Mus musculus [25]): 10.7% | ILS at 50 mg/kg (Mus musculus [26]): 43.9% | T/C (Mus musculus [27]): 221% | ILS (Mus musculus [28]): 29.7 | Survivors (Mus musculus [29]): 0

O=P1(NCCCl)OCCCN1CCCl (stereo unspecified) [IFOSFAMIDE]
ILS (Mus musculus [30]): >617 | Survivors (Mus musculus [31]): 0 | ILS (Mus musculus [32]): 99.8 | Survivors (Mus musculus [33]): 7 | Survivors (Mus musculus [34]): 0 | Survivors (Mus musculus [29]): 0

O=P1(N(CCCl)CCCl)NCCCO1 (stereo unspecified) [CYCLOPHOSPHAMIDE ANHYDROUS]
Survivors (Mus musculus [35]): 7 | ILS at 100 mg/kg (Mus musculus [18]): 59.6% | ILS (Mus musculus [18]; dose 100 mg/kg): 52.9% | ILS at 200 mg/kg (Mus musculus [32]): > 423% | Survivors (Mus musculus [34]): 0

O=C(CCOP(=O)(NCCCl)N(CCCl)CCCl)c1ccccc1 (stereo unspecified)
ILS at 400 mg/kg (Mus musculus [30]): -19.7% | Survivors (Mus musculus [31]): 0 | ILS at 100 mg/kg (Mus musculus [18]): 29.9% | ILS at 200 mg/kg (Mus musculus [32]): 60.6% | Survivors (Mus musculus [36]): 0 | Survivors (Mus musculus [34]): 0

O=C(CCOP(=O)(NCCCl)NCCCl)c1ccccc1
ILS at 400 mg/kg (Mus musculus [30]): > 443% | Survivors (Mus musculus [37]): 5 | Survivors (Mus musculus [38]): 1 | T/C (Mus musculus [39]): 138% | T/C (Mus musculus [40]): 291% | T/C (Mus musculus [41]): 117% | Survivors (Mus musculus [42]): 6 | Survivors (Mus musculus [43]): 6 | ILS at 100 mg/kg (Mus musculus [18]): 51.7% | T/C (Mus musculus [44]): 165% | Survivors (Mus musculus [45]): 6 | Survivors (Mus musculus [46]): 5 | Survivors (Mus musculus [34]): 0 | ILS at 50 mg/kg (Mus musculus [26]): 20.2% | Survivors (Mus musculus [29]): 0
